Laboratory results published in ChEMBL document CHEMBL1155794, “Novel N1-substituted 1,3-dihydro-2H-benzimidazol-2-ones as potent non-nucleoside reverse transcriptase inhibitors” (Bioorg Med Chem, 2008).
pEC50, pIC50: −log10 of the molar value.

Tests used:
[1] = Selectivity index, ratio of CC50 for human MT4 cells to EC50 for HIV1 3B; assay type: toxicity, cell-based; conditions: read-out: Ratio CC50/EC50
[2] = Cytotoxicity against human MT4 cells; assay type: cell-based
In short: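 MT-4 cell viability measured after exposure to compound dilutions; CC50 taken as concentration lowering viability by 50%.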

[3] = biological target: Human immunodeficiency virus type 1 reverse transcriptase (Human immunodeficiency virus 1, UniProt Q72547); assay: Inhibition of HIV1 reverse transcriptase RNA-dependent DNA polymerase activity assessed as incorporation of radioactive dTTP into poly(rA)/oligo(DT)
[4] = test system: Human immunodeficiency virus 1; assay: Antiviral activity against HIV1 3B in human MT4 cells assessed as virus-induced cytopathogenicity after 5 days; assay type: functional, organism-based; conditions: Human immunodeficiency virus 1, 3B, MT4, 120 h
In short: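 MT-4 cells infected and treated with serial dilutions, incubated at 37 °C for 5 days; viable cell count determined; EC50 = concentration reducing virus-induced cytopathicity by 50%.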

pIC50 [3]	pEC50 [4]	Compound	selectivity ratio [1]	CC50 [2]
6.55	6.37	Cc1cc(C)cc(Cn2c(=O)[nH]c3ccc(C(F)(F)F)cc32)c1	88	37.4 µM
5.89	6.71	Cc1ccc2[nH]c(=O)n(S(=O)(=O)c3c(F)cccc3F)c2c1	11	2.22 µM
7.77	5.26	O=c1[nH]c2ccc(C(F)(F)F)cc2n1Cc1c(F)cccc1F	> 77	> 424 µM
4.41	5.78	CC(=O)n1c(=O)n(Cc2cc(F)cc(F)c2)c2cc(Cl)ccc21	24	40.4 µM
4.11	7.12	Cc1cc(C)cc(Cn2c(=O)[nH]c3ccc(C)cc32)c1	11	0.856 µM
< 3.40	< 4.14	Cc1ccc2[nH]c(=O)n(Cc3cc(F)cc(F)c3)c2c1	< 1	73 µM
< 4.00	7.93	CC(=O)n1c(=O)n(Cc2cc(C)cc(C)c2)c2cc(Cl)ccc21	614	7.18 µM
7.34	7.12	Cc1cc(C)cc(Cn2c(=S)[nH]c3ccc(Cl)cc32)c1	4	0.305 µM
4.52	5.81	O=c1[nH]c2ccc(Cl)cc2n1S(=O)(=O)c1c(F)cccc1F	124	194 µM
6.80	6.35	Cc1cc(C)cc(S(=O)(=O)n2c(=O)[nH]c3cc(F)c(Cl)cc32)c1	310	140 µM
< 4.00	6.27	CC(=O)n1c(=O)n(Cc2c(F)cccc2F)c2cc(Cl)ccc21	190	102 µM
7.00	7.16	O=c1[nH]c2ccc(Cl)cc2n1S(=O)(=O)c1cc(F)cc(F)c1	2930	202 µM
< 4.00	4.73	Cc1ccc2[nH]c(=O)n(Cc3c(F)cccc3F)c2c1	13	236 µM

The next lines start with the compound.

Compound	pIC50 [3]	pEC50 [4]	selectivity ratio [1]	CC50 [2]
Cc1cc(C)cc(Cn2c(=O)[nH]c3ccc(Cl)cc32)c1			281	
Cc1cc(C)cc(S(=O)(=O)n2c(=O)[nH]c3ccc(Cl)cc32)c1			17800	
O=c1[nH]c2ccc(Cl)cc2n1Cc1c(F)cccc1F			> 1890	> 424 µM
Cc1cc(C)cc(S(=O)(=O)n2c(=O)[nH]c3ccc(C)cc32)c1	7.00	8.20	> 48900	> 308 µM
Fc1cc(F)cc(Cn2c(=S)[nH]c3ccc(Cl)cc32)c1	6.80	< 6.13	2	1.2 µM
O=c1[nH]c2cc(F)c(Cl)cc2n1Cc1cc(F)cc(F)c1	8.52	< 4.47		> 400 µM
Cc1ccc2[nH]c(=O)n(S(=O)(=O)c3cc(F)cc(F)c3)c2c1	6.70	7.19	360	23.4 µM
O=c1[nH]c2ccc(Cl)cc2n1Cc1cc(F)cc(F)c1	7.00	6.54	> 1470	> 424 µM
Fc1cccc(F)c1Cn1c(=S)[nH]c2ccc(Cl)cc21		6.13	8	5.95 µM
O=c1[nH]c2cc(F)c(Cl)cc2n1Cc1c(F)cccc1F	6.85	4.54	9	267 µM
Cc1cc(C)cc(Cn2c(=O)[nH]c3cc(F)c(Cl)cc32)c1	< 4.00	6.03	> 438	> 410 µM
O=C1Nc2ccc(Cl)cc2[C@@](C#CC2CC2)(C(F)(F)F)O1 [EFAVIRENZ]				> 6 µM
Cc1ccnc2c1NC(=O)c1cccnc1N2C1CC1 [NEVIRAPINE]				> 15 µM
